Laboratory results published in ChEMBL document CHEMBL1129961, “Design, synthesis, and antiviral evaluation of 2-chloro-5,6-dihalo-1-beta-D-ribofuranosylbenzimidazoles as potential agents for human cytomegalovirus infections” (J Med Chem, 1997).
pIC50: −log10 of the molar value.

Key:
Human betaherpesvirus 5 [1] = experiment: Concentration required for 50% inhibition of HCMV replication was measured using a Plaque reduction assay; type: functional, organism-based
Procedure, shortened: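 HFF cells in 24-well dishes infected with about 100 pfu of HCMV (Towne) per cm² cell sheet. After adsorption, compound in growth medium added to duplicate wells at four to eight concentrations. Incubated 7 days at 37 °C, then crystal violet fixing/staining and microscopic plaque counts. IC50 by linear regression of % plaque reduction against log concentration.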

Human alphaherpesvirus 1 = experiment: Antiviral activity was measured by plaque assay against HSV-1 virus by ELISA method; type: functional, organism-based
Procedure, shortened: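 HSV-1 (KOS strain) ELISA in BSC-1 cells, 10 000 per well in MEM(E) + 10% calf serum, seeded overnight at 37 °C. Drug in quadruplicate wells plus virus at 100 pfu/well, 3 days at 37 °C. Read-out: HRP-conjugated rabbit anti-HSV-1 antibody with TMB substrate, stopped with H2SO4, absorbance at 450 and 570 nm. IC50 from linear regression of % inhibition against log concentration.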

HFF = experiment: Visual cytotoxicity was scored on HFF cells at time of HCMV plaque enumeration; type: functional, cell-based; settings: Homo sapiens
Procedure, shortened: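 Stationary HFF cells from the HCMV plaque assay, not affected by virus, inspected microscopically for cytotoxicity when plaques were counted after 7 days at 37 °C with compound at four to eight concentrations.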

Human betaherpesvirus 5 [2] = experiment: Concentration required for 90% inhibition of HCMV replication was measured using a yield reduction assay; type: functional
Procedure, shortened: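 HFF monolayers in 96-well dishes infected with HCMV (Towne) at moi 0.5 to 1 pfu per cell. Compound serially diluted 1:3, 100 to 0.14 μM, in duplicate. 7 days at 37 °C, then one freeze-thaw cycle. Progeny titred by 1:3 serial dilution onto fresh HFF monolayers with plaque counts. IC90 by regression of % inhibition against log concentration.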

KB = experiment: Inhibition of KB cell growth was determined; type: functional, cell-based; settings: Homo sapiens
Procedure, shortened: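 KB cells seeded at 3000–5000 per well, overnight at 37 °C. Compound added in quadruplicate at six to eight concentrations, 48 h at 37 °C in CO2 (two population doublings). Ethanol fixation, 0.1% crystal violet staining, acidified-ethanol elution, absorbance at 570 nm. IC50 by linear regression against log concentration.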

| Compound | pIC50 (Human betaherpesvirus 5 [1]) | pIC50 (Human alphaherpesvirus 1) | pIC50 (HFF) | IC90 (Human betaherpesvirus 5 [2]) [nM] | pIC50 (KB) |
| --- | --- | --- | --- | --- | --- |
| OC[C@H]1OC(n2c(Cl)nc3cc(Br)c(Br)cc32)[C@H](O)[C@@H]1O (some centres not stated) | 5.42 | < 4.00 | 4.36 | 1300 | 4.06 |
| OC[C@H]1OC(n2c(Cl)nc3cc(I)c(I)cc32)[C@H](O)[C@@H]1O (some centres not stated) | 5.60 | 4.24 | 4.89 | 2200 | 4.57 |
| O=[N+]([O-])c1cc2[nH]c(Cl)nc2cc1I | 5.55 | 4.60 | 5.00 | 7000 | – |
| OC[C@H]1O[C@@H](n2c(Cl)nc3cc(Cl)c(Cl)cc32)[C@H](O)[C@@H]1O | – | – | – | 1400 | – |
| Cc1cc2nc(Cl)n(C3O[C@H](CO)[C@@H](O)[C@H]3O)c2cc1C (some centres not stated) | < 4.00 | < 4.00 | < 4.00 | – | < 4.00 |
| Nc1cc2[nH]c(Cl)nc2cc1[N+](=O)[O-] | < 4.00 | 4.05 | < 4.00 | – | – |
| OC[C@H]1OC(n2c(Cl)nc3cc(F)c(F)cc32)[C@H](O)[C@@H]1O (some centres not stated) | < 4.00 | < 4.00 | < 4.00 | 75000 | < 4.00 |
| O=C(O)P(=O)(O)O [FOSCARNET] | – | – | < 4.00 | – | – |
| Clc1nc2cc(I)c(I)cc2[nH]1 | 4.70 | – | 4.49 | – | – |
| Nc1cc2[nH]c(Cl)nc2cc1I | < 4.00 | < 4.00 | < 4.00 | – | – |
| OC[C@H]1OC(n2c(Cl)nc3ccccc32)[C@H](O)[C@@H]1O (some centres not stated) | < 4.00 | – | < 4.00 | > 100000 | < 4.00 |
| Clc1nc2cc(Br)c(Br)cc2[nH]1 | 5.07 | 4.19 | 4.49 | – | 4.46 |
| Nc1nc2c(ncn2COC(CO)CO)c(=O)[nH]1 [GANCICLOVIR] | – | – | < 4.00 | 1600 | < 4.00 |
| Fc1cc2nc(Cl)[nH]c2cc1F | < 4.00 | – | < 4.00 | – | < 4.00 |
